Where a name gives a salt, the structure may show the parent alone. Activity calls are given as the source filed them. No cut-off for these calls is given here.
What was measured:
[1] = test system: HOP-62; test: Cytotoxicity against human HOP62 cells after 48 hrs by SRB assay; type: functional; details: HOP-62, 48 h
Summary of the method: (§1)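 Cells were grown in RPMI 1640 with 10% FBS and 2 mM L-glutamine, plated 24 h before dosing, then given continuous 48 h exposure at 0.1, 1, 10 and 100 µM in triplicate wells. Cells were fixed with cold TCA (10% final, 60 min, 4 °C), stained with 0.4% SRB in 1% acetic acid for 20 min, eluted with 10 mM Tris base, and read at 540/690 nm. GI50 was taken from [(Ti−Tz)/(C−Tz)]×100 = 50; three determinations were averaged.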

[2] = test system: COLO 205; test: Cytotoxicity against human COLO205 cells after 48 hrs by SRB assay; type: functional; details: COLO 205, 48 h; summary of the method: as §1
[3] = test system: KB; test: Cytotoxicity against human KB cells after 48 hrs by SRB assay; type: functional; summary of the method: as §1
[4] = test system: SiHa; test: Cytotoxicity against human SiHa cells after 48 hrs by SRB assay; type: functional
Summary of the method: (§2)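 Cells grown in RPMI 1640 with 10% FBS and 2 mM L-glutamine, plated and left 24 h at 37 °C/5% CO2, then exposed continuously for 48 h to 0.1, 1, 10 and 100 µM in triplicate wells. Fixed with cold TCA (10% final), stained with 0.4% SRB, eluted with 10 mM Tris base, read at 540 nm (690 nm reference). GI50 from [(Ti−Tz)/(C−Tz)]×100 = 50; mean of three determinations.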

[5] = test system: A549; test: Cytotoxicity against human A549 cells after 48 hrs by SRB assay; type: functional; details: A549, 48 h; summary of the method: as §1
[6] = test system: PC-3; test: Cytotoxicity against human PC3 cells after 48 hrs by SRB assay; type: functional; details: PC-3, 48 h; summary of the method: as §1
[7] = Cytotoxicity against human GURAV cells after 48 hrs by SRB assay; type: functional; summary of the method: as §1
[8] = test system: ZR-75-1; test: Cytotoxicity against human ZR-75-1 cells after 48 hrs by SRB assay; type: functional; details: ZR-75-1, 48 h; summary of the method: as §2
[9] = Cytotoxicity against human DWD cells after 48 hrs by SRB assay; type: functional; summary of the method: as §1
[10] = test system: MCF7; test: Cytotoxicity against human MCF7 cells after 48 hrs by SRB assay; type: functional; details: MCF7, 48 h; summary of the method: as §1
[11] = test system: A2780; test: Cytotoxicity against human A2780 cells after 48 hrs by SRB assay; type: functional; details: A2780, 48 h; summary of the method: as §1
[12] = Inhibition of bovine tubulin after 3 hrs; design: species or system Bos taurus
Summary of the method: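 Bovine brain tubulin purified by three polymerization/depolymerization cycles. A340 read every 2 min for 3 h at 37 °C, nocodazole as control. IC50 taken as the concentration halving assembly versus control.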

[13] = species: Bos taurus; test: Inhibition of bovine tubulin at 2.5 uM after 3 hrs relative to control
[14] = test system: MCF7; test: Cell cycle arrest in human MCF7 cells assessed as accumulation at G2/M phase after 48 hrs using FITC/propidium iodide staining by flow cytometry; type: functional, cell-based
Summary of the method: (§3)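 MCF7 cells in 6-well plates were exposed for 48 h, harvested with trypsin–EDTA, and fixed in ice-cold 70% ethanol at 4 °C for 30 min. They were then stained with a propidium iodide solution containing trisodium citrate and Triton X-100 for 30 min in the dark. DNA content was read by flow cytometry on 20,000 events, and cells were scored by cell-cycle phase from histograms.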

[15] = molecular target: Tubulin (Homo sapiens) (UniProt P68371+Q9H4B7+P0DPH7+P68366+Q13509+Q71U36+P04350+Q3ZCM7+P07437+P68363+Q9BQE3+Q6PEY2+Q13885+Q9BVA1+Q9BUF5); test: Inhibition of tubulin polymerization in human MCF7 cells at 2.5 uM by immunohistochemistry; type: cell-based
Summary of the method: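 MCF7 cells on glass cover slips exposed 48 h to 2.5 µM. Fixed with 3% paraformaldehyde/0.02% glutaraldehyde, permeabilized in −20 °C methanol, blocked with 1% BSA. Stained with mouse monoclonal anti-tubulin plus FITC secondary, then confocal imaging of microtubule network integrity. Nocodazole and taxol (2.5 µM) run as controls; untreated cells as baseline.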

[16] = test system: MCF7; test: Induction of apoptosis in human MCF7 cells assessed as nuclear condensation at 2 uM after 48 hrs by fluorescence microscopy; type: functional, cell-based
Summary of the method: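 MCF7 cells on cover slips in 6-well plates treated 48 h at 1–3 µM. Nocodazole and podophyllotoxin (1 µM) served as controls. Fixed in 3% paraformaldehyde/0.02% glutaraldehyde, stained with Hoechst (5 µM, 30 min), washed in PBS and imaged by fluorescence microscopy with DAPI filters. Five fields of view examined.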

[17] = test system: MCF7; test: Cell cycle arrest in human MCF7 cells assessed as accumulation at G0 phase after 48 hrs using FITC/propidium iodide staining by flow cytometry; type: functional, cell-based; summary of the method: as §3

SMILES	GI50 [1] [nM]	GI50 [2] [nM]	GI50 [3] [nM]	GI50 [4] [nM]	GI50 [5] [nM]	GI50 [6] [nM]	GI50 [7] [nM]	GI50 [8] [nM]	GI50 [9] [nM]	GI50 [10] [nM]	GI50 [11] [nM]	IC50 [12] [nM]	inhibition [13] [%]	Activity [14]	inhibition [15]	Activity [16]	Activity [17]
COc1cc(/C=C/C(=O)N2CCN(C(=O)c3cc(OC)c(OC)c(OC)c3)CC2)ccc1OCCCCCCOc1cc2c(cc1OC)C(=O)N1CCC[C@H]1C=N2	2600	2100	1900	2500	160	1900	1900	210	170	180	180	–	–	–	–	–	–
COc1cc(/C=C/C(=O)N2CCN(C(=O)/C=C/c3ccc(OCCCCOc4cc5c(cc4OC)C(=O)N4CCC[C@H]4C=N5)c(OC)c3)CC2)ccc1OCCCCOc1cc2c(cc1OC)C(=O)N1CCC[C@H]1C=N2	< 100	150	< 100	< 100	< 100	160	< 100	150	120	150	< 100	27900	40	Active	Active	Active	Active
COc1cc(/C=C/C(=O)N2CCN(C(=O)/C=C/c3ccc(OCCCOc4cc5c(cc4OC)C(=O)N4CCC[C@H]4C=N5)c(OC)c3)CC2)ccc1OCCCOc1cc2c(cc1OC)C(=O)N1CCC[C@H]1C=N2	150	< 100	140	160	< 100	150	140	< 100	< 100	< 100	120	–	–	–	–	–	–
COc1cc(/C=C/C(=O)N2CCN(C(=O)/C=C/c3ccc(OCCCCCOc4cc5c(cc4OC)C(=O)N4CCC[C@H]4C=N5)c(OC)c3)CC2)ccc1OCCCCCOc1cc2c(cc1OC)C(=O)N1CCC[C@H]1C=N2	180	< 100	2000	2000	110	< 100	2300	< 100	< 100	1000	160	–	–	–	–	–	–
COc1cccc2c1C(=O)c1c(O)c3c(c(O)c1C2=O)C[C@@](O)(C(=O)CO)C[C@@H]3O[C@H]1C[C@H](N)[C@H](O)[C@H](C)O1 [DOXORUBICIN HYDROCHLORIDE]	120	130	130	150	< 100	160	140	120	120	< 100	< 100	–	–	–	–	–	–
COc1cc(/C=C/C(=O)N2CCN(C(=O)c3cc(OC)c(OC)c(OC)c3)CC2)ccc1OCCCCCOc1cc2c(cc1OC)C(=O)N1CCC[C@H]1C=N2	150	< 100	120	140	110	140	130	140	< 100	130	110	–	–	–	–	–	–
COc1cc(/C=C/C(=O)N2CCOCC2)ccc1OCCCCCOc1cc2c(cc1OC)C(=O)N1CCC[C@H]1C=N2	170	< 100	150	170	< 100	< 100	160	< 100	< 100	< 100	140	–	–	–	–	–	–
COc1cc(/C=C/C(=O)N2CCOCC2)ccc1OCCCOc1cc2c(cc1OC)C(=O)N1CCC[C@H]1C=N2	140	100	< 100	120	< 100	130	100	120	< 100	< 100	< 100	–	–	–	–	–	–
COc1cc2c(cc1O)N=C[C@@H]1CCCN1C2=O	150	110	170	170	160	200	160	–	–	170	140	–	–	–	–	–	–
COc1cc(/C=C/C(=O)N2CCOCC2)ccc1OCCCCOc1cc2c(cc1OC)C(=O)N1CCC[C@H]1C=N2	160	120	130	140	110	140	130	150	< 100	140	120	16400	40	Active	Active	Active	Active
COc1cc(/C=C/C(=O)N2CCN(C(=O)/C=C/c3ccc(OCCCCCCOc4cc5c(cc4OC)C(=O)N4CCC[C@H]4C=N5)c(OC)c3)CC2)ccc1OCCCCCCOc1cc2c(cc1OC)C(=O)N1CCC[C@H]1C=N2	< 100	< 100	< 100	< 100	150	150	< 100	210	< 100	1900	< 100	–	–	–	–	–	–
COc1cc(/C=C/C(=O)N2CCOCC2)ccc1OCCCCCCOc1cc2c(cc1OC)C(=O)N1CCC[C@H]1C=N2	< 100	150	< 100	< 100	< 100	170	< 100	140	150	150	< 100	–	–	–	–	–	–
COc1cc(/C=C/C(=O)N2CCN(C(=O)c3cc(OC)c(OC)c(OC)c3)CC2)ccc1OCCCCOc1cc2c(cc1OC)C(=O)N1CCC[C@H]1C=N2	170	< 100	150	170	120	< 100	110	150	110	140	150	–	–	–	–	–	–

From ChEMBL document CHEMBL1240420, “Synthesis and biological evaluation of cinnamido linked pyrrolo[2,1-c][1,4]benzodiazepines as antimitotic agents” (Eur J Med Chem, 2010)
